DDE Tn7 FP inh – inhibitors of Tn7 peptide binding to fibrin DD(E), primary screen, biochemical, fluorescence polarization, human fibrin, Tn7 probe | actives 0.13% (n = 370,000) | Fibrinogen beta chain (Homo sapiens), P02675 | FP displacement of FITC-Tn7 peptide from fibrin DD(E); 0% = median of compound wells per plate | AID 720508, 2013 | inhibition, % at 8.3 µM;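 active means inhibition above the mean of compounds falling within the control limits plus 3 SD of them, cut at about 14% in these data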;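 further: 0% = plate median of compound wells and 100% = 10 µM Aha-Tn7 peptide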
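Also added: labelled Tn7 tracer, 0.1 µM; Assay system: human fibrin DD(E) protein; Amount: 2 µM fibrin DD(E); Schedule: 10 min compound pre-incubation, 3 h probe incubation at room temperature; Repeats: one replicate per compound; Read-out basis: percent inhibition; Measured by: fluorescence polarization of the labelled Tn7 tracer.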
Rtt109 HAT inh – inhibitors of C. albicans Rtt109/Vps75 HAT, primary screen, biochemical, ThioGlo CoA-SH fluorescence, plate reader; AID 540336, 2011; actives 0.16% (n = 330,000); purified Rtt109/Vps75, 4 h; inhibition, % at 34.9 µM;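 active means inhibition of at least 50% in every replicate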
Tn6 DDE FP – inhibitors of Tn6 peptide binding to fibrin DD(E), primary screen, biochemical, fluorescence polarization, human fibrin, Tn6 probe | actives 0.21% (n = 370,000) | Fibrin DD(E) TRITC-Tn6 fluorescence polarization displacement | Fibrinogen beta chain (Homo sapiens), P02675 | inhibition, % at 8.3 µM;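 active means inhibition above a per-campaign cutoff: mean of compounds within control limits plus 3 SD, cut at about 15% in these data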;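 further: 0% = median of all compound wells on the plate and 100% = blocking peptide control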
C-LANA FP – inhibitors of KSHV C-LANA binding to DNA, primary screen, biochemical, fluorescence polarization, FAM-LBS DNA, MBP-C-LANA, single point. Kaposi's sarcoma herpesvirus LANA C-terminal domain (residues 932-1162) DNA binding. inhibition, % at 9 µM. actives 0.078% (n = 340,000). AID 504423, 2011;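 active means highest replicate inhibition at or above 60% at 9 µM, even if other replicates fall short; inactive means all replicates below 60% inhibition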;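 further: 0% = neutral control wells and 100% = 4 µM acridine orange control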
Keap1 Nrf2 FP – Keap1-Nrf2 protein-protein interaction inhibitors, primary screen, biochemical, fluorescence polarization, single point. Kelch-like ECH-associated protein 1 (Homo sapiens), Q14145. Keap1 Kelch-Nrf2 peptide fluorescence polarization, 1536-well. inhibition, % at 9.4 µM. actives 0.15% (n = 340,000). AID 504523, 2011; in the data active means inhibition above about 12%;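 further: human Keap1 Kelch domain with fluorescein labeled Nrf2 9mer peptide probe; 0% = neutral control wells and 100% = peptide positive control; higher means more block of Keap1 binding to Nrf2 peptide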
Target sequence (Q14145 whole entry, looked up, the tested form may be a part): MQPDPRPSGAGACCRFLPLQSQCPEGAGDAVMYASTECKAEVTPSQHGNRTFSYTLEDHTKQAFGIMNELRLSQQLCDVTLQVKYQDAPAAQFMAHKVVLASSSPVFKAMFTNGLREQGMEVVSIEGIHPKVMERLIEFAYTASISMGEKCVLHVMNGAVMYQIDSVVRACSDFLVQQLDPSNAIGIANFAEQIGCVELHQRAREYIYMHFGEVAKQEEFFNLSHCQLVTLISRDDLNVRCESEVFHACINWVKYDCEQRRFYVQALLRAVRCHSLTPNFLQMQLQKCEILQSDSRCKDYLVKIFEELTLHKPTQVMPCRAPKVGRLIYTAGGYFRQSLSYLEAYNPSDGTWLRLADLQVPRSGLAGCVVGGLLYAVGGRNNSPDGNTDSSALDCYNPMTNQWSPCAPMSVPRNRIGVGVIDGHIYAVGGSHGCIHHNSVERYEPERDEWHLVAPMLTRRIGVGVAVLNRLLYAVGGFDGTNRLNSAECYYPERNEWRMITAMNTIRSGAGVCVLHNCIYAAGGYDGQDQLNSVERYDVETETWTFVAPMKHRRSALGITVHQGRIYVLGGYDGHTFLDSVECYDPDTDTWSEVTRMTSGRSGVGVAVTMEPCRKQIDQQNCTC
Keap1 TSA – Keap1 Kelch domain binders by thermal stabilisation, dose response, biophysical, thermal shift, RT-PCR instrument, cherry-pick | actives 8% (n = 400) | max delta Tm, degrees C | shares compounds with Keap1 Nrf2 FP | delta Tm; stronger effect = higher value; in the data active means max delta Tm above about 0.48 degrees C
Dye-only ctr – Sypro Orange dye melt without protein, dose response, artefact control for Keap1-Nrf2 interaction inhibitor project, biochemical, thermal shift counterscreen, cherry-pick. Sypro Orange dye-only thermal melt, no protein, delta Tm; top dose 26 µM. 140 tested, under 10 active. shares compounds with Keap1 Nrf2 FP. delta Tm, degrees C (test concentration not listed);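 active means at highest dose tested, delta Tm positive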
Tn7 DDE conf – inhibitors of Tn7 peptide binding to fibrin DD(E), confirmation, biochemical, fluorescence polarization, human fibrin, Tn7 probe; inhibition, % at 8.3 µM; FP displacement of TRITC-Tn7 peptide from DD(E); 0% set at plate's compound-well median; actives 5% (n = 460); shares compounds with DDE Tn7 FP inh;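 active means inhibition above the campaign cutoff, the mean of compounds within control limits plus 3 SD, cut at about 14% in these data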;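 further: 100% = median FP of high control wells holding Aha-Tn7 inhibitor peptide; displacers lower polarization since freed probe rises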
Tn7 DDE ctr – counter-screen hit for Tn7 peptide-fibrin DD(E) binding disruption. shares compounds with DDE Tn7 FP inh. actives 3% (n = 460). inhibition, % at 8.3 µM. TRITC-Tn7 probe displacement, fluorescence polarization. AID 720633;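 active means inhibition above the cutoff, the mean of compounds lying between the control bounds plus 3 SD of those compounds, cut at about 17% in these data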;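 further: 0% = median of compound sample wells and 100% = excess unlabeled Aha-Tn7 peptide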
Tn6 DDE ctr – DD(E)-Tn6 binding inhibition, counter-screen | actives 2% (n = 680) | shares compounds with Tn6 DDE FP | Fibrin DD(E), TRITC-Tn6 fluorescence polarization displacement; 0% = median of compound wells, not DMSO | inhibition, % at 8.3 µM | AID 720621;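 active means inhibition above the mean of test compounds lying between the control limits plus 3 SD of those, cut at about 14% in these data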;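 further: 0% = median of compound wells and 100% = wells with Aha-Tn7 blocking peptide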
DDE Tn6 confirm – inhibitors of Tn6 peptide binding to fibrin DD(E), confirmation, biochemical, fluorescence polarization, human fibrin, Tn6 probe | FP displacement of TRITC-Tn6 peptide from DD(E); 0% = per-plate median of test wells | actives 10% (n = 680) | AID 720631, 2013 | shares compounds with Tn6 DDE FP | inhibition, % at 8.3 µM;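 active means inhibition above the mean of compounds lying within the control limits plus 3 SD, cut at about 16% in these data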;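 further: 100% = high control wells holding a competing inhibitor peptide at 10 µM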
Starred values were filed as active, the others as inactive; x = no result given; + = active, no number. Shown are actives, neighbours in structure and some others; about 0.6% of the full set was active somewhere.

SMILES	DDE Tn7 FP inh	Rtt109 HAT inh	Tn6 DDE FP	C-LANA FP	Keap1 Nrf2 FP	Tn7 DDE conf	Tn7 DDE ctr	others
CN1CCc2c(sc3c2C(=O)NC(c2ccccc2)N3)C1 (stereo unspecified)	3	-25	3	7	-4	x	x
O=C(Cn1nc(C(=O)O)c2ccccc2c1=O)Nc1cc(C(F)(F)F)ccc1-n1cncn1	15*	5	5	-1	-4	-3	-6
CC(C)c1ccc(Nc2c([N+](=O)[O-])c(=O)n(C)c3ccccc23)cc1	-6	4	2	1	0	x	x
CC1CCN(c2ccc3c(c2)S(=O)(=O)c2cccc(C(=O)NCc4cccc(F)c4)c2C3=O)CC1	-9	-3	-8	3	2	x	x
Cc1ccc(NC(=S)NNC(=O)c2cnccn2)cc1	-1	x	3	x	x	x	x
O=C(CNc1n[nH]c(=O)[nH]c1=O)N/N=C/c1ccccc1	15*	x	3	x	x	5	4
c1ccc(Oc2ccc(-c3cc(NCCc4cccnc4)n4nccc4n3)cc2)cc1	0	x	-5	x	x	x	x
CN(C)CCCNC(=O)C[C@@H]1CC[C@@H]2[C@H](COc3ccc(NC(=O)c4cccc(F)c4)cc3C(=O)N2C)O1	3	x	12	x	x	x	x
CN1C(=O)NC(c2ccccc2[N+](=O)[O-])C2=C1CCCC2=O (stereo unspecified)	5	5	45*	46	29*	x	x	Keap1 TSA=0.01;Dye-only ctr=-34;Tn6 DDE ctr=-6;DDE Tn6 confirm=20*
CC(C)(C)OC(=O)C(Oc1ccccc1[N+](=O)[O-])C(=O)OC(C)(C)C	19*	x	11	x	x	1	11
N#CC1=C(N)Oc2ccc3ccc(O)cc3c2C1c1ccsc1 (stereo unspecified)	23*	4	169*	87*	17*	8	38*	Keap1 TSA=-0.12;Tn6 DDE ctr=8;DDE Tn6 confirm=38*
CCN(C(=O)COC(=O)c1cc(Cl)ccc1OC)c1c(N)n(Cc2ccccc2)c(=O)[nH]c1=O	14*	-2	11	0	4	-1	-4
CCOC(=O)N1CCN(C(=O)C[C@@H]2C(=O)N(Cc3ccc(OC)cc3)C3=CCN(C(=O)OC(C)(C)C)C[C@]32C(=O)OCC)CC1	2	x	-2	x	x	x	x
CCC(C)[C@H](NC(=O)[C@H](Cc1ccccc1)NC(=O)OC(C)(C)C)C(=O)NCc1ccccc1Br (stereo partly specified)	2	x	2	x	x	x	x
COC(=O)c1ccccc1NC1=C/C(=N\S(=O)(=O)c2ccc(C(=O)O)cc2)c2ccccc2C1=O	x	22	x	10	14*	x	x	Keap1 TSA=1.4*;Dye-only ctr=8.1*
O=c1[nH]nc(Cc2ccc(Cl)cc2Cl)c2ccccc12	-4	5	-1	1	-3	x	x
O=c1oc2c(O)cccc2cc1-c1nc2ccccc2[nH]1	36*	-1	-4	2	8	21*	-4
C[C@H]1C(c2ccccc2F)O[C@]2(C[C@H](O)c3ccccc3O2)C[C@@H]1O (stereo partly specified)	-4	x	4	x	x	x	x
Cc1ccccc1C(=O)NCC(C)NC(=O)c1ccccc1C (stereo unspecified)	14*	-1	0	0	-3	0	-2
COc1ccc(C(=O)c2ccsc2N)cc1	3	0	19*	57	14*	x	x	Keap1 TSA=-0.04;Tn6 DDE ctr=-6;DDE Tn6 confirm=-8
O=C1CC(=O)N(Cc2cccs2)C(=O)N1	-3	1	-6	-2	-25	x	x
C#CCNc1ccc([N+](=O)[O-])cc1	19*	11	-1	0	-1	14	2
C=CC[C@@H](CC(=O)N(CCO)Cc1ccccc1)C(=O)N[C@H](COC(=O)[C@@H](CC=C)Cc1ccc(F)cc1)Cc1ccccc1	16*	1	3	1	-2	-1	-4
CC(C)(C)/C(COc1ccccc1[N+](=O)[O-])=N/O	1	2	4	-5	-2	x	x
COc1c(Cl)cc(C(=O)NCc2ccco2)cc1Cl	14*	-3	4	-2	-1	11	7
SMILES	DDE Tn7 FP inh	Rtt109 HAT inh	Tn6 DDE FP	C-LANA FP	Keap1 Nrf2 FP	Tn7 DDE conf	Tn7 DDE ctr	others
COC(=O)[C@]12C[C@H](CC(=O)NCc3ccccc3)C(=O)N(Cc3ccco3)C1=C[C@H](COCc1ccccc1)O[C@@H]2C	-1	x	-3	x	x	x	x
O=C(O)c1ccccc1C1=Nc2ccc(O)cc2Oc2cc(O)ccc21	35*	0	9	111*	70*	5	-6	Keap1 TSA=-0.06;Dye-only ctr=-27
Cc1cc2nc3c(=O)n(C4CCCCC4)c(=O)[nH]c3nc2cc1N	25*	-10	-4	97*	48*	17*	8	Keap1 TSA=-0.03;Dye-only ctr=-25
COc1cccc2c1C(=O)c1c(O)c3c(c(O)c1C2=O)CC(O)(C(C)=O)CC3OC1CC(N(C)C)C(O)C(C)O1 (stereo unspecified)	11	2	+	117*	+	x	x	Keap1 TSA=-0.12;Tn6 DDE ctr=-7;DDE Tn6 confirm=93*
COc1ccc(C=NNC(=O)Cc2cc(=O)[nH][nH]2)c(OC)c1	10	x	-6	x	x	x	x
COc1cc(OC)cc(C(=O)Nc2cccc(-c3ccc(N4CCOCC4)nn3)c2)c1	6	9	7	0	1	x	x
O=C(NCCCc1ccccc1)O[C@@H]1CC[C@@]23CCCN2C(=O)CCC[C@H]3C1	-6	x	0	x	x	x	x
CCC(CNc1cc(OC)cc2cccnc12)NC1CCCCC1 (stereo unspecified)	10	3	33*	15	17*	x	x	Keap1 TSA=0.03;Dye-only ctr=-27;Tn6 DDE ctr=-1;DDE Tn6 confirm=6

Compound activity: PubChem BioAssay, several laboratories
